PMC2947205 (Science (New York, N.Y.), 2009)
Like-named read-outs stand apart in the source and are kept apart here.

Assays:
sigma-1 receptor [1] = target: T1, sigma-1 receptor (Rattus norvegicus, UniProt Q9R0C9); assay: Protection of [125I]-IACoc photolabeling in rat liver membranes; format: binding; conditions: for protection against sigma-1 receptor [125I]-IACoc photolabeling (in words): even at these high concentrations (50 and 100 μM); for protection of [125I]-IACoc photolabeling of the 26-kD sigma-1 receptor: 1 nM [125I]-IACoc
sigma-1 receptor [2] = target: T1, sigma-1 receptor; assay: Protection of [125I]IAF photolabeling of sigma-1 receptor in rat liver membranes; format: binding; conditions: for protection of [125I]IAF photolabeling of the sigma-1 receptor: 1 nM [125I]IAF
sigma-2 receptor [3] = target: T2, sigma-2 receptor (Homo sapiens, UniProt Q5BJF2); assay: Sigma-2 receptor binding
WT mice = assay: Open-field assay, WT mice; format: in vivo, mouse
sigma-1 receptor KO mice = assay: Open-field assay, sigma-1 receptor KO mice; format: in vivo, mouse; conditions: 3 mg/kg, ip, n = 6
sigma-1 receptor [4] = target: T3, sigma-1 receptor (Homo sapiens, UniProt Q99720); conditions: read-out: sigma-1 Kd; cited from earlier work
sigma-2 receptor [5] = target: T2, sigma-2 receptor; conditions: read-out: sigma-2 Kd; cited from earlier work
[6] = tested on: human cardiac Na+ channel hNav1.5; assay: Patch-clamp INa in HEK293 cells stably expressing hNav1.5; format: cell-based; conditions: 100 μM, steps from −80 to −10 mV, n = 3
Procedure, shortened: (§1)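 Whole-cell INa was recorded in hNav1.5-expressing cells (HEK293; COS-7 transiently transfected). Currents were evoked by steps from −80 to −10 mV before, during and after washout of 100 μM test compound. Inhibition was derived from peak INa, reported as mean ± SEM of n = 3 cells.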

[7] = tested on: human cardiac Na+ channel hNav1.5; assay: Patch-clamp INa in COS-7 cells transiently transfected with hNav1.5; format: cell-based; conditions: 100 μM, n = 3
Procedure, shortened: as §1

[8] = tested on: WT neonatal cardiac myocytes; assay: Patch-clamp INa in WT neonatal cardiac myocytes; format: cell-based; conditions: Mus musculus, read-out: inhibition of INa
Procedure, shortened: (§2)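 Neonatal cardiac myocytes came from wild-type and sigma-1 receptor knock-out mice. INa was evoked by steps from −80 to −10 mV and recorded in the absence of, during and after washout of 100 μM test compound.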

KO myocytes = assay: Patch-clamp INa in sigma-1 receptor KO neonatal cardiac myocytes; format: cell-based, mouse; conditions: 100 μM, n = 7
Procedure, shortened: as §2

sigma-1 receptor [9] = target: T3, sigma-1 receptor; assay: Competition binding against
sigma-2 receptor [10] = target: T4, sigma-2 receptor (Rattus norvegicus, UniProt Q5U3Y7); assay: Protection of [125I]IAF photolabeling of sigma-2 receptor in rat liver membranes; format: binding; conditions: for protection of [125I]IAF sigma-2 receptor photolabeling: 1 nM [125I]IAF
T4 sequence (Q5U3Y7 1-176): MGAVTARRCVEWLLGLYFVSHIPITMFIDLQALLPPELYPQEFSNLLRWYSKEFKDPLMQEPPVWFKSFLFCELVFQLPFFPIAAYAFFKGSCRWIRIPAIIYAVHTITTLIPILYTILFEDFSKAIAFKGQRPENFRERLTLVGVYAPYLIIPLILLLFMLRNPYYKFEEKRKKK

T1 sequence (Q9R0C9 whole entry): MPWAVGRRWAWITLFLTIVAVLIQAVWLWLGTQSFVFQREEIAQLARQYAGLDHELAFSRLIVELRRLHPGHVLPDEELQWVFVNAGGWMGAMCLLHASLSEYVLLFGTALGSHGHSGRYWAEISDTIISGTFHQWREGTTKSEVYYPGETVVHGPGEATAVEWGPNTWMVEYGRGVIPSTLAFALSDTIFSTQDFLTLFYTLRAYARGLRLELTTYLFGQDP
T2 sequence (Q5BJF2 whole entry, species assumed): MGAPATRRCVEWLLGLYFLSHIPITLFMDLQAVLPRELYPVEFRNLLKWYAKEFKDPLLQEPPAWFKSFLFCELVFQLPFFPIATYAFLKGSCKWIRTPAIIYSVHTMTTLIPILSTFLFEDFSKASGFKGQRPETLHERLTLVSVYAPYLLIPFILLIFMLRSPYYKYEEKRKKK
T3 sequence (Q99720 whole entry, species assumed): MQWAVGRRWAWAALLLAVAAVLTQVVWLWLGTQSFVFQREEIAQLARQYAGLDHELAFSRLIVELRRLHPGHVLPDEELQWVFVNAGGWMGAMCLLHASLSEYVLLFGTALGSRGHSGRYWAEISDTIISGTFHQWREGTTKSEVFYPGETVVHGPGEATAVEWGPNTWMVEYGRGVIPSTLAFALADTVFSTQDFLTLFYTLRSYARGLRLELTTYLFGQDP

CNCCc1c[nH]c2ccccc12 [N-methyltryptamine]
protection against sigma-1 receptor [125I]-IACoc photolabeling (in words) (sigma-1 receptor [1]): protected minimally

CC(C)=CCN1CC[C@]2(C)c3cc(O)ccc3C[C@H]1[C@H]2C [(+)-pentazocine, reference compound]
protection of sigma-1 receptor photolabeling (in words) (sigma-1 receptor [2]; 10 μM, [125I]-IACoc or [125I]IAF): protected

CNCCc1ccc(O)cc1 [N-methyltyramine]
Kd (sigma-2 receptor [3]; read-out: sigma-2 receptor Kd): 6.61 µM

CN[C@@H](C)Cc1ccccc1 [methamphetamine, reference compound]
hypermobility in open-field assay (in words) (WT mice; 3 mg/kg, ip, n = 6): induced hypermobility | hypermobility in open-field assay (in words) (sigma-1 receptor KO mice): induced hypermobility

CC1CN(CCCc2ccc(N=[N+]=[N-])c(I)c2)CC(C)O1 (stereo not shown) [[^125I]IAF, 1-N-(2′,6′-dimethyl-morpholino)-3-(4-azido-3-[^125I]iodo-phenyl) propane]
Kd (sigma-1 receptor [4]): 0.194 µM | Kd (sigma-2 receptor [5]): 2.78 µM

CN(C)CCc1c[nH]c2ccccc12 [DMT, N,N-dimethyltryptamine]
protection of [125I]-IACoc photolabeling of the 26-kD sigma-1 receptor (sigma-1 receptor [1]; 50 μM): 61% | protection of [125I]-IACoc photolabeling of the 26-kD sigma-1 receptor (sigma-1 receptor [1]; 100 μM): ~100% | protection of [125I]IAF photolabeling of the sigma-1 receptor (sigma-1 receptor [2]; 10 μM): 31% | protection of [125I]IAF photolabeling of the sigma-1 receptor (sigma-1 receptor [2]; 50 μM): 43% | protection of [125I]IAF photolabeling of the sigma-1 receptor (sigma-1 receptor [2]; 100 μM): 69% | inhibition of INa [6]: 62 ± 3% | inhibition of INa [7]: 22 ± 4% | inhibition at 100 µM [8]: 29 ± 3% | reduction of INa (KO myocytes): 7 ± 2% | distance traveled in open-field assay (hypermobility) (WT mice; 2 mg/kg ip, 2 hours after pargyline (75 mg/kg, ip), n = 12): 7025 ± 524.1 cm

NCCc1ccccc1 [phenethylamine]
Kd (sigma-1 receptor [9]): 97.4 µM | Kd (sigma-2 receptor [3]): 7.31 µM

O=C(CCCN1CCC(O)(c2ccc(Cl)cc2)CC1)c1ccc(F)cc1 [haloperidol, reference compound]
protection of sigma-2 receptor photolabeling (in words) (sigma-2 receptor [10]; 10 μM, [125I]IAF): protected

NCCc1ccc(O)cc1 [tyramine]
Kd (sigma-1 receptor [9]): > 30000 µM

COC(=O)C1C(OC(=O)c2ccc(N=[N+]=[N-])c(I)c2)CC2CCC1N2C (stereo not shown) [[^125I]-IACoc, 3-[^125I]iodo-4-azidococaine]
Kd (sigma-1 receptor [4]): 0.000126 µM

NCCc1c[nH]c2ccccc12 [tryptamine]
Kd (sigma-1 receptor [9]): 431 µM | Kd (sigma-2 receptor [3]): 4.91 µM | protection against sigma-1 receptor [125I]-IACoc photolabeling (in words) (sigma-1 receptor [1]): protected minimally | protection of [125I]IAF sigma-2 receptor photolabeling (sigma-2 receptor [10]; 10 μM): 47% | protection of [125I]IAF sigma-2 receptor photolabeling (sigma-2 receptor [10]; 50 μM): 78% | protection of [125I]IAF sigma-2 receptor photolabeling (sigma-2 receptor [10]; 100 μM): 79%
